How the values were obtained:
[1] = system: Candida albicans; assay: Antifungal activity against pharmacoresistant Candida albicans AIDS68 infected in Wistar rat estrogen-dependent fungal vaginitis model assessed as fungal burden at 10 uM administered intravaginally 48 hrs after fungal infection measured on day 14 after infection; format: functional, Vagina
How it was run: (§1)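 Oophorectomized female Wistar rats (80-100 g) got 0.5 mg estradiol benzoate s.c. Six days later they were inoculated intravaginally with >10⁷ YPD-grown yeast cells (28 °C, washed, hemocytometer-counted) in 0.1 mL saline. Treatment was given intravaginally at 1, 24 and 48 h post-challenge. Burden was counted by culturing 100 μL vaginal fluid on Sabouraud-chloramphenicol (50 μg/mL) agar, as CFU/mL ×1000, through day 28.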

[2] = molecular target: Secreted aspartic protease 2 (Candida albicans) (UniProt P0CS83); assay: Inhibition of Candida albicans SAP2 at 0.02 uM by spectrophotometry relative to pepstatin A
Sequence of Secreted aspartic protease 2 (Candida albicans) (P0CS83 57-398 limits assumed): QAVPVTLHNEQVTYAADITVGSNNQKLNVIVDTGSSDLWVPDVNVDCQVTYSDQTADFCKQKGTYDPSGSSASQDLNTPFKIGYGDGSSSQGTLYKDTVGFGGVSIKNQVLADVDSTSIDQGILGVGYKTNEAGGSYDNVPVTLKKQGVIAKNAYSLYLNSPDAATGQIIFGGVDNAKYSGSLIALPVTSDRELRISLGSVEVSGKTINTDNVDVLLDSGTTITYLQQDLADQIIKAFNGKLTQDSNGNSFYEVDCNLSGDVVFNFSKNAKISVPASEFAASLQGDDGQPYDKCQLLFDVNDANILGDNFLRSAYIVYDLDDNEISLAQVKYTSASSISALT
How it was run: (§2)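 Sample was mixed with 1% (w/v) BSA substrate in 50 mM sodium citrate, pH 3.2, plus SAP2 protease (1 μg/mL stock solution) and incubated 30 min at 37 °C. The reaction was stopped with 10% TCA, kept 30 min on ice, and centrifuged; supernatant A280 was read. Percent inhibition was taken from ΔOD, with control proteinase minus proteinase plus pepstatin A set as 100%.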

[3] = system: Candida albicans; assay: Antifungal activity against Candida albicans SA40 infected in Wistar rat estrogen-dependent fungal vaginitis model assessed as fungal burden at 10 uM administered intravaginally 1 hr after fungal infection measured within 1 day of infection; format: functional, Vagina; how it was run: as §1
[4] = system: Candida albicans; assay: Antifungal activity against Candida albicans SA40 infected in Wistar rat estrogen-dependent fungal vaginitis model assessed as fungal burden at 10 uM administered intravaginally 48 hrs after fungal infection measured on day 14 after infection; format: functional, Vagina
How it was run: (§3)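 Oophorectomized female Wistar rats (80-100 g), given 0.5 mg estradiol benzoate subcutaneously, were challenged intravaginally six days later with >10⁷ YPD-grown yeast cells in 0.1 mL saline. Compound at 10 μM was instilled intravaginally at 1, 24 and 48 h post-challenge. Vaginal fluid samples (100 μL) were plated on Sabouraud agar with chloramphenicol (50 μg/mL), and burden was expressed as CFU/mL ×1000.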

[5] = molecular target: Secreted aspartic protease 2 (Candida albicans) (UniProt P0CS83); assay: Inhibition of Candida albicans SAP2 at 0.2 uM by spectrophotometry relative to pepstatin A; how it was run: as §2
[6] = system: Candida albicans; assay: Antifungal activity against Candida albicans SA40 infected in Wistar rat estrogen-dependent fungal vaginitis model assessed as fungal burden at 10 uM administered intravaginally 48 hrs after fungal infection measured on day 5 after infection; format: functional, Vagina; how it was run: as §3
[7] = system: Candida albicans; assay: Antifungal activity against pharmacoresistant Candida albicans AIDS68 infected in Wistar rat estrogen-dependent fungal vaginitis model assessed as fungal burden at 10 uM administered intravaginally 1 hr after fungal infection measured on day 1 after infection; format: functional, Vagina; how it was run: as §1
[8] = system: Candida albicans; assay: Antifungal activity against Candida albicans SA40 infected in Wistar rat estrogen-dependent fungal vaginitis model assessed as fungal burden at 10 uM administered intravaginally 48 hrs after fungal infection measured on day 28 after infection; format: functional, Vagina; how it was run: as §1
[9] = molecular target: Secreted aspartic protease 2 (Candida albicans) (UniProt P0CS83); assay: Inhibition of Candida albicans SAP2 at 2 uM by spectrophotometry relative to pepstatin A; how it was run: as §2
[10] = system: Candida albicans; assay: Antifungal activity against pharmacoresistant Candida albicans AIDS68 infected in Wistar rat estrogen-dependent fungal vaginitis model assessed as fungal burden at 10 uM administered intravaginally 48 hrs after fungal infection measured on day 21 after infection; format: functional, Vagina; how it was run: as §1
[11] = system: Candida albicans; assay: Antifungal activity against Candida albicans SA40 infected in Wistar rat estrogen-dependent fungal vaginitis model assessed as fungal burden at 10 uM administered intravaginally 48 hrs after fungal infection measured on day 21 after infection; format: functional, Vagina; how it was run: as §3
[12] = system: Candida albicans; assay: Antifungal activity against pharmacoresistant Candida albicans AIDS68 infected in Wistar rat estrogen-dependent fungal vaginitis model assessed as fungal burden at 10 uM administered intravaginally 48 hrs after fungal infection measured on day 28 after infection; format: functional, Vagina; how it was run: as §1
[13] = system: Candida albicans; assay: Antifungal activity against Candida albicans SA40 infected in Wistar rat estrogen-dependent fungal vaginitis model assessed as fungal burden at 10 uM administered intravaginally 1 hr after fungal infection measured on day 1 after infection; format: functional, Vagina; how it was run: as §3
[14] = system: Candida albicans; assay: Antifungal activity against Candida albicans SA40 infected in Wistar rat estrogen-dependent fungal vaginitis model assessed as fungal burden at 10 uM administered intravaginally 48 hrs after fungal infection measured on day 7 after infection; format: functional, Vagina; how it was run: as §3
[15] = system: Candida albicans; assay: Antifungal activity against pharmacoresistant Candida albicans AIDS68 infected in Wistar rat estrogen-dependent fungal vaginitis model assessed as fungal burden at 10 uM administered intravaginally 48 hrs after fungal infection measured on day 5 after infection; format: functional, Vagina; how it was run: as §1
[16] = system: Candida albicans; assay: Antifungal activity against Candida albicans SA40 infected in Wistar rat estrogen-dependent fungal vaginitis model assessed as fungal burden at 10 uM administered intravaginally 24 hrs after fungal infection measured on day 2 after infection; format: functional, Vagina; how it was run: as §3
[17] = molecular target: Secreted aspartic protease 2 (Candida albicans) (UniProt P0CS83); assay: Inhibition of Candida albicans SAP2 at 10 uM by spectrophotometry relative to pepstatin A; how it was run: as §2
[18] = molecular target: Secreted aspartic protease 2 (Candida albicans) (UniProt P0CS83); assay: Inhibition of Candida albicans SAP2 at 20 uM by spectrophotometry relative to pepstatin A; how it was run: as §2
[19] = system: Candida albicans; assay: Antifungal activity against pharmacoresistant Candida albicans AIDS68 infected in Wistar rat estrogen-dependent fungal vaginitis model assessed as fungal burden at 10 uM administered intravaginally 48 hrs after fungal infection measured on day 7 after infection; format: functional, Vagina; how it was run: as §1
[20] = system: Candida albicans; assay: Antifungal activity against pharmacoresistant Candida albicans AIDS68 infected in Wistar rat estrogen-dependent fungal vaginitis model assessed as fungal burden at 10 uM administered intravaginally 24 hrs after fungal infection measured on day 2 after infection; format: functional, Vagina; how it was run: as §1

Row | SMILES | Activity [1] [×10³ CFU/ml] | inhibition [2] [%] | Activity [3] [×10³ CFU/ml] | Activity [4] [×10³ CFU/ml] | inhibition [5] [%] | Activity [6] [×10³ CFU/ml] | Activity [7] [×10³ CFU/ml] | Activity [8] [×10³ CFU/ml] | inhibition [9] [%] | Activity [10] [×10³ CFU/ml] | Activity [11] [×10³ CFU/ml] | Activity [12] [×10³ CFU/ml] | Activity [13] [×10³ CFU/ml] | Activity [14] [×10³ CFU/ml] | Activity [15] [×10³ CFU/ml] | Activity [16] [×10³ CFU/ml] | inhibition [17] [%] | inhibition [18] [%] | Activity [19] [×10³ CFU/ml] | Activity [20] [×10³ CFU/ml]
1 | O=C([C@@H]1O[C@H]2CN(Cc3ccccc3)C(=O)[C@@H]1O2)N1CCCCC1 | 12.8 | 0 | >100 | 14.4 | 19 | 39.2 | 71.8 | 1.2 | 50 | 3.4 | 8 | 0 | 70 | 30.6 | 40.6 | 57.6 | 67 | 74 | 23.2 | 62.6
2 | CC(C)C[C@@H](CO)NC(=O)[C@@H]1O[C@H]2CN(Cc3ccccc3)C(=O)[C@@H]1O2 | 11.2 | 1.4 | 100 | 14 | – | 35.8 | 61.6 | 2.2 | 6.9 | – | 4.2 | 0 | 61 | 28.8 | 26.8 | 58 | 61 | 71 | 22.8 | 55.4

Source: ChEMBL document CHEMBL1157639, “Identification of inhibitors of drug-resistant Candida albicans strains from a library of bicyclic peptidomimetic compounds” (2010)
